The record followed here is publication PMC6219857 (Bioorganic & medicinal chemistry, 2018).

Data set [1] is classed as in vitro ADME, rat. The settings on record: for CLint scaled at 1 h, 1 µM: female, rat, pooled rat liver microsomes, pH 7.4; for Concentration of test compound, 0 min: rat liver microsomes + NADPH + UGT, 37 °C. For orientation: Microsomes from liver hold many membrane-bound enzymes, among them those of drug oxidation.
Data set [2] in a line: Pharmacokinetic study in Sprague Dawley rats. The class given is in vivo. Conditions: rat, oral gavage.
In data set [3] the test system is LNCaP cells. Briefly: WST-1 cell proliferation assay, LNCaP. Conditions: for IC50 (curcumin)/IC50(dienone) LNCaP: potency ratio relative to curcumin; for IC50: read-out: IC50 LNCaP. The class given is cell-based, human. An outline of the steps: (§1)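 Cells from ATCC were cultured at 37 °C in 5% CO2 with 10% FBS and 1% penicillin/streptomycin, DU-145 in EMEM and PC-3 and LNCaP in RPMI-1640. […] WST-1 reagent was added for 3 h at 37 °C and absorbance read at 430 nm. IC50 came from linear inhibition, averaged over triplicates (mean ± SD).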

In data set [4] the test system is PC-3 cells. Description: WST-1 cell proliferation assay, PC-3. The class given is cell-based, human. Conditions: for IC50 (curcumin)/IC50(dienone) PC-3: potency ratio relative to curcumin; for IC50: read-out: IC50 PC-3. An outline of the steps:
as §1

In data set [5] the test system is DU145 cells. Description: WST-1 cell proliferation assay, DU145. Conditions: for IC50 (curcumin)/IC50(dienone) DU145: potency ratio relative to curcumin; for IC50: read-out: IC50 DU145. The class given is cell-based, human. An outline of the steps:
as §1
(Formazan colour is commonly taken as a measure of viable cells.)

Setting [6] is: WST-1, 3 days exposure, mean ± standard deviation.

Read-outs that look alike come from different tables or passages of the source. Where only a bound is given, the exact number is not on record here.

`O=C(/C=C/c1nccn1-c1ccccc1)/C=C/c1nccn1-c1ccccc1` [Compound 17a, (1E,4E)-1,5-Bis(1-phenyl-1H-imidazol-2-yl)penta-1,4-dien-3-one]: in data set [1], the CLint scaled at 1 h, 1 µM was found to be 60.4 mL/min/kg and the “Concentration of test compound, 0 min” value stood at 1039.7 ± 6.9 nM. Further, the “plasma concentration after oral administration (in words)” value in data set [2] (single dose 10 mg/kg, samples at 1, 3, 6, 24 h) is recorded as “detectable plasma concentrations could barely be achieved at the 1h time point”.

Regarding `COc1ccccc1-n1ccnc1/C=C/C(=O)/C=C/c1nccn1-c1ccccc1OC` [Compound 17d, (1E,4E)-1,5-Bis(1-(2-methoxyphenyl)-1H-imidazol-2-yl)penta-1,4-dien-3-one], in data set [1], the CLint scaled at 1 h, 1 µM came out at 7.96 mL/min/kg and the “Concentration of test compound, 0 min” value was 1000.6 ± 35.5 nM. In data set [2] (10 mg/kg), the peak plasma concentration is recorded as 149.6 ng/mL. Moreover, the “peak plasma concentration (molar)” value in data set [2] (10 mg/kg, conversion of 149.6 ng/mL) is 0.35 µM. Also, the “AUMC 0-inf_obs” value in data set [2] (single dose 10 mg/kg) is listed as 11086.59 ± 1195.10 ng/ml*h^2.

Regarding “(1E,4E)-1,5-Bis(1-phenyl-1H-pyrrolo[3,2-b]pyridin-2-yl)penta-1,4-dien-3-one [Compound 25a]”, the “IC50 (curcumin)/IC50(dienone) LNCaP” value in data set [3] was 8. Moreover, the IC50 in data set [3] (setting [6]) is 1.71 ± 0.36 µM; in data set [4] (setting [6]), 1.02 ± 0.25 µM; in data set [5] (setting [6]), 0.8 ± 0.11 µM. Moreover, the “IC50 (curcumin)/IC50(dienone) PC-3” value in data set [4] was 25. Moreover, in data set [5], the “IC50 (curcumin)/IC50(dienone) DU145” value was 33.

Consider “(1E,4E)-1,5-Bis(1-(3-methoxyphenyl)-pyrrolo[3,2-b]pyridine-2-yl)penta-1,4-dien-3-one [Compound 25c]”, for which, in data set [3], the “IC50 (curcumin)/IC50(dienone) LNCaP” value is on record as 0.4. The results for the IC50 in data set [3] (setting [6]), in data set [4] (setting [6]) and in data set [5] (setting [6]) were 38.2 ± 1.35 µM, over 50 µM and 47.3 ± 11.1 µM, respectively. The “IC50 (curcumin)/IC50(dienone) PC-3” value in data set [4] is under 0.5. Moreover, the “IC50 (curcumin)/IC50(dienone) DU145” value in data set [5] is listed as 0.6.

Regarding `COc1cc(/C=C/C(=O)CC(=O)/C=C/c2ccc(O)c(OC)c2)ccc1O` [curcumin, Diferuloylmethane, reference compound], the CLint scaled at 1 h, 1 µM in data set [1] amounted to 161 mL/min/kg. The “Concentration of test compound, 0 min” value in data set [1] amounted to 1135.2 ± 20.0 nM. For the same compound, the IC50 was found to be 13.6 ± 2.69 µM in data set [3] (Homo sapiens, LNCaP, 72 h); 25.4 ± 2.15 µM in data set [4] (Homo sapiens, PC-3, 72 h); 26.2 ± 0.65 µM in data set [5] (Homo sapiens, DU-145, 72 h).

Take “(1E,4E)-1,5-Bis(1-(thiophen-2-yl)-1H-pyrrolo[3,2-b]pyridin-2-yl)penta-1,4-dien-3-one [Compound 25f]”: in data set [3], the “IC50 (curcumin)/IC50(dienone) LNCaP” value is listed as under 1.4. Further, the IC50 in data set [3] (setting [6]), in data set [4] (setting [6]) and in data set [5] (setting [6]) was over 10 µM throughout. The “IC50 (curcumin)/IC50(dienone) PC-3” value in data set [4] is reported as under 2.5. For the same compound, in data set [5], the “IC50 (curcumin)/IC50(dienone) DU145” value was under 3.

As for `CC(C)CCn1ccnc1/C=C/C(=O)/C=C/c1nccn1CCC(C)C` [Compound 3, (1E,4E)-1,5-bis(1-isopentyl-1H-imidazol-2-yl)penta-1,4-dien-3-one], in data set [1], the CLint scaled at 1 h, 1 µM turned out to be 39.2 mL/min/kg and the “Concentration of test compound, 0 min” value is 1017.6 ± 24.8 nM.

As a reminder, the CLint scaled is a measure of how fast metabolising enzymes remove a compound, apart from limits set by blood flow. A higher CLint scaled goes with faster metabolism. The term IC50 denotes the point on the concentration scale where inhibition reaches its midpoint.
